In ChEMBL document CHEMBL1125883, “Thromboxane receptor antagonism combined with thromboxane synthase inhibition. 1. (+/-)-(3-pyridinylbicycloheptyl)alkanoic acids” (J Med Chem, 1991):

Key:
Homo sapiens [1] = species: Homo sapiens; experiment: In vitro inhibition of U 46619 induced aggregation of washed human platelets; assay type: functional
Thromboxane-A synthase [2] = target: T1, Thromboxane-A synthase (Homo sapiens, UniProt P24557); experiment: In vitro inhibition of thromboxane synthase using [14C]arachidonic acid
T1 sequence (P24557 whole entry): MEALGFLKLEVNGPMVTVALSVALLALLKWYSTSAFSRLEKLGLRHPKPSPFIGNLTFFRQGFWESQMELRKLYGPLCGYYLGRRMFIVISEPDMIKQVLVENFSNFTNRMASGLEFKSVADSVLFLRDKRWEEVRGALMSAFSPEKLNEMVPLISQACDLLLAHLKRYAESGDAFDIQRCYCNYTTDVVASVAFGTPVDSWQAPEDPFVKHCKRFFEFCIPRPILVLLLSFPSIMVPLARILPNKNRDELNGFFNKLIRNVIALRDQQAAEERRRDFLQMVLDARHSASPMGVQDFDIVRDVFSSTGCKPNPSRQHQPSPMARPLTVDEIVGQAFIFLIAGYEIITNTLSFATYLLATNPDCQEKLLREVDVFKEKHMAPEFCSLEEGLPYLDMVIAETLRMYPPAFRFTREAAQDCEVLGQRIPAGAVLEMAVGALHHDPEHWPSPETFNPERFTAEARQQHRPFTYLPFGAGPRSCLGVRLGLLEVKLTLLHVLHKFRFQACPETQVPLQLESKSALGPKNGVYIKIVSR
How it was run: (§1)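 Human platelet microsomal preparation incubated with [14C]arachidonic acid; thromboxane synthase activity read as TxB2 formation; IC50 determined.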

Canis familiaris = species: Canis familiaris; experiment: In vitro inhibition of U 46619 induced contraction of dog saphenous vein; assay type: functional; conditions: Canis lupus familiaris, read-out: pA2 (converted)
How it was run: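 Dog saphenous vein rings 2-3 mm in modified Krebs buffer with 1.0 μM indomethacin, 95% O2/5% CO2, 37 °C, 2.0 g preload, isometric tension.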

Homo sapiens [3] = species: Homo sapiens; experiment: In vitro inhibition of U 46619 induced aggregation of human PRP; assay type: functional, organism-based
Thromboxane-A synthase [4] = target: T1, Thromboxane-A synthase; experiment: In vitro inhibition of Thromboxane synthase using [14C]arachidonic acid […]; how it was run: as §1

Compound	IC50 (Homo sapiens [1]) [nM]	IC50 (Thromboxane-A synthase [2]) [nM]	Kb (Canis familiaris) [nM]	IC50 (Homo sapiens [3]) [nM]	IC50 (Thromboxane-A synthase [4]) [nM]
O=C(O)CCCCCC[C@@H]1C2CCC(C2)C1c1cccnc1 (some centres not stated)	9770	125	–	–	–
O=C(O)CCCCCC[C@H]1C2CCC(C2)[C@H]1c1cccnc1 (some centres not stated)	13000	7	–	–	–
O=C(O)CCC/C=C\C[C@@H]1C2CCC(C2)[C@@]1(CCCCCc1ccccc1)c1cccnc1 (some centres not stated)	1500	790	–	–	–
O=C(O)CCCCCC[C@@H]1C2CCC(C2)[C@@H]1c1cccnc1 (some centres not stated)	7250	54	–	–	–
O=C(O)CC/C=C\C[C@@]1(c2cccnc2)C2CCC(C2)[C@H]1CNS(=O)(=O)c1ccc(Cl)cc1 (some centres not stated)	30	340	3.24	10800	–
O=C(O)CCCC/C=C\C[C@@H]1C2CCC(C2)C1c1cccnc1 (some centres not stated)	–	–	–	–	165
O=C(O)CCCCO/N=C(/c1cccnc1)c1cccc(C(F)(F)F)c1 [RIDOGREL]	1280	–	447	2830	3
